Key:
[1] = test system: HCT-116; assay: Antiproliferative activity against human HCT116 cells after 72 hrs by MTS assay; type: functional, cell-based; details: HCT-116, 72 h
How it was run: (§1)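 Cells grown in RPMI 1640 with 10% fetal calf serum, streptomycin and fungizone at 37 °C, 5% CO2. MTS reagent was added for 2 h and absorbance read at 490. IC50 is the concentration giving 50% growth inhibition.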

[2] = Inhibition of tubulin polymerization by DAPI fluorescent assay
How it was run: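 Tubulin (97% pure, 1 mg/ml final) in PME buffer (100 mM PIPES, 1 mM MgSO4, 2 mM EGTA) with DAPI and graded compound, colchicine as internal control. Preincubated 45 min at room temperature, then polymerization started by adding 1 mM GTP. Run 2 h at 37 °C with fluorescence excitation at 360 nm. IC50 taken from a semi-log plot of % inhibition against concentration.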

[3] = test system: HT-29; assay: Antiproliferative activity against human HT-29 cells after 72 hrs by MTS assay; type: functional, cell-based; details: HT-29, 72 h; how it was run: as §1
[4] = test system: HCT-15; assay: Antiproliferative activity against human HCT15 cells after 72 hrs by MTS assay; type: functional, cell-based; details: HCT-15, 72 h; how it was run: as §1
[5] = test system: B16; assay: Cytotoxicity against mouse B16 cells assessed as reduction in cell viability after 48 hrs by MTT assay; type: functional, cell-based; details: B16, 48 h
How it was run: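 B16 cells kept in DMEM with 2 mM L-glutamine, 10% FBS, penicillin/streptomycin at 37 °C, 5% CO2. After 48 h exposure, MTT was read at 562 nm with background subtracted. IC50 is the mean of three independent experiments.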

SMILES | IC50 [1] | IC50 [2] | IC50 [3] | IC50 [4] | IC50 [5]
COc1ccc(/C=C\c2cc(OC)c(OC)c(OC)c2)cc1O [COMBRETASTATIN A4] | 0.001 µM | 0.27 µM | 0.013 µM | 0.001 µM | 0.005 µM
COc1cc2[nH]c(C(=O)c3ccccc3)cc2c(OC)c1OC |  | > 20 µM |  |  | 45 µM
COc1ccc(C(=O)c2cc3c(OC)c(OC)c(OC)cc3[nH]2)cc1F |  | > 20 µM |  |  | 16 µM
COc1ccc(C(=O)c2cc3cc(OC)c(OC)c(OC)c3[nH]2)cn1 |  | 18 µM |  |  | > 50 µM
COc1cc2cc(C(=O)c3ccc(C)cc3)[nH]c2c(OC)c1OC | > 50 µM | > 20 µM | > 50 µM | > 50 µM | 10 µM
COc1cc2[nH]c(C(=O)/C=C/c3ccccc3)cc2c(OC)c1OC |  | > 20 µM |  |  | 16 µM
COc1cc2cc(C(=O)/C=C/c3ccccc3)[nH]c2c(OC)c1OC |  | 18 µM |  |  | 33 µM
COc1ccc(C(=O)c2cc3cc(OC)c(OC)c(OC)c3[nH]2)cc1F |  | 20 µM |  |  | > 50 µM

Second part, led by results:

IC50 [1] | IC50 [2] | IC50 [3] | IC50 [4] | SMILES | IC50 [5]
2.8 µM | 4 µM | 1.09 µM | 0.61 µM | COc1cc2[nH]c(C(=O)c3ccc(C)cc3)cc2c(OC)c1OC | 10 µM
2 µM | 10 µM | 0.99 µM | 0.32 µM | COc1cc2[nH]c(C(=O)c3ccc(C)c(N)c3)cc2c(OC)c1OC | 36 µM
 | 12 µM |  |  | COc1ccc(C(=O)c2cc3cc(OC)c(OC)c(OC)c3[nH]2)cc1 | > 50 µM
 | 15 µM |  |  | COc1ccc(C(=O)c2cc3c(OC)c(OC)c(OC)cc3[nH]2)cn1 | > 50 µM
> 50 µM | 9 µM | > 50 µM | > 50 µM | COc1cc2cc(C(=O)c3ccccc3)[nH]c2c(OC)c1OC | > 50 µM
4.2 µM | 9 µM | 1.24 µM | 0.45 µM | COc1ccc(C(=O)c2cc3c(OC)c(OC)c(OC)cc3[nH]2)cc1 | > 50 µM

Source: ChEMBL document CHEMBL1649381, “Domino approach to 2-aroyltrimethoxyindoles as novel heterocyclic combretastatin A4 analogues” (Eur J Med Chem, 2011)
